Experimental data: PubChem BioAssay
Results filed as inconclusive are left out. The source made the active and inactive calls.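 Rule for the calls, unless noted: active = RAM network inhibition above 8.4% in each of two replicates, 3 SD over the compound average; inconclusive = above 8.4% inhibition in only one replicate; inactive = 8.4% inhibition or less in each replicate.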

Assays:
[1] = OD615 S. cerevisiae growth inhibition, permissive medium, pilot counter-assay, permissive growth control for S. cerevisiae lifespan shortening project (AID 705;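 active = growth inhibition above 25% in both replicates, a cutoff set 3 SD above the mean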); settings: OD615, 24 h, at 10 µM, active compounds read high
Method in brief: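 assay system = Saccharomyces cerevisiae strain carrying genetically modified DeaD replicative-lifespan system | technique = absorbance (optical density) at 615 nm | buffer or medium = permissive raffinose/galactose medium | timing = cells pre-grown 4 h, then 24 h compound exposure, 30 °C humidified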

[2] = Restrictive medium S. cerevisiae growth inhibition, OD615, pilot screen of yeast lifespan reduction project, restrictive growth control (AID 706;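 active = growth inhibition above a set limit, 3 SD over mean compound inhibition, in both replicates, cut at about 43% in these data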;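 note: modified DeaD lifespan yeast strain shifted to restrictive glucose medium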); settings: OD615, 48 h, at 10 µM, active compounds read high
Method in brief: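 System: modified S. cerevisiae. Buffer or medium: CSMM-D glucose medium. Incubation: 4 h pre-growth plus 48 h compound exposure, 30 °C. Detection: absorbance (optical density) measured at 615 nm.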

[3] = viability gain of MRP-1-high H69AR cells under doxorubicin, pilot screen, MRP-1 activator project, CellTiter-Glo, duplicate (AID 807;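 active = viability increase at or above a cutoff of the median across tested compounds plus 3 SD, cut at about 8.5% in these data, passing the limit was not always enough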;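 note: compound pretreatment 18-22 h then 72 h combined with doxorubicin; 0% = doxorubicin alone and 100% = vehicle without doxorubicin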); settings: H69AR viability with doxorubicin, CellTiter-Glo luminescence; at 10 µM; active compounds read high
[4] = growth suppression of beta-catenin knockout HCT116, pilot screen, human colon tumor cells (AID 823;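 active = cell viability at or below a set limit in both duplicate runs, the limit being the all-compound median minus 4 SD, cut at about 23% in these data, passing the limit was not always enough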;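 note: 0% = wells killed by 20 µM Hyamine and 100% = untreated DMSO cell wells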); settings: CellTiter-Glo, 60 h, at 10 µM, active compounds read low
[5] = growth suppression of PTEN-deleted HCT116, pilot screen, cell-based, HCT116 clonal line, CellTiter-Glo (AID 824;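 active = viability at or below 27.92% in each of two runs, the all-compound median minus 4 SD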;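 note: 0% = 20 µM Hyamine control and 100% = vehicle cell control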); settings: 60 h, at 10 µM, active compounds read low
[6] = inhibitors of the yeast RAM network, pilot screen, dse1pr::URA3 reporter, 5-FOA selection (AID 869;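 active = inhibition over a set limit, the all-compound mean plus 3 SD, in both replicate runs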;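 note: 0% = DMSO wells with no growth and 100% = 10 µM 1-NA-PP1 with full growth; RAM network block rescues cells from 5-FOA so hits raise OD615 growth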); settings: S. cerevisiae dse1pr::URA3 5-FOA growth, OD615, 2 d; at 10 µM; active compounds read high; strain carries analog-sensitive mutant Cbk1 kinase
[7] = RAM signaling pathway blockade in yeast – S. cerevisiae, Pdr1DBD-CYC8 efflux-inhibited sensitized strain, primary screen (AID 1298);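 note: 0% = DMSO untreated cells without growth and 100% = 10 µM 1-NA-PP1 full growth; higher means more yeast growth rescued from 5-FOA killing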; settings: S. cerevisiae cbk1-as DSE1-URA3 strain, 5-FOA growth OD615, 2 d; at 50 µM; active compounds read high

CS(=O)(=O)c1ccc(N)cc1
inactive: growth inhibition [1] -13.1% | growth inhibition [2] -8.62% | viability increase [3] -2.37% | viability [4] 103% | viability [5] 88.9% | inhibition [6] 2.72% | RAM network inhibition [7] 1.16%

CCOC(=O)N1CCN(CC(=O)Nc2ccc(C)cc2)CC1
inactive: growth inhibition [1] -4.43% | growth inhibition [2] 4.79% | viability increase [3] -3.03% | viability [4] 98.3% | viability [5] 100% | inhibition [6] 1.11% | RAM network inhibition [7] -0.15%

CC1CN(S(=O)(=O)c2ccc(C(=O)Nc3nnc(-c4ccc5c(c4)CCCC5)o3)cc2)CC(C)O1 (configuration not stated)
inactive: growth inhibition [1] -19.1% | growth inhibition [2] 1.69% | viability increase [3] -5.17% | inhibition [6] 1.67% | RAM network inhibition [7] 5.1%
active: viability [4] 21.1% | viability [5] 19.7%

Cc1ccc(OCc2nc(-c3ccccn3)no2)c(Br)c1
inactive: growth inhibition [1] 1.26% | growth inhibition [2] 4.31% | viability increase [3] 1.13% | viability [4] 86.7% | viability [5] 84.9% | inhibition [6] -0.35% | RAM network inhibition [7] 1.62%

Cc1cc(N2CCN(C3CCCCC3)CC2)nc2cccc(O)c12
inactive: growth inhibition [1] -7.5% | growth inhibition [2] -31.3% | viability increase [3] -4% | viability [4] 61% | viability [5] 62.8% | inhibition [6] 2.71% | RAM network inhibition [7] 4.45%

CCCC(=O)C1=C(O)C(C(=O)OC)C(C)(C)CC1=Nc1ccccc1 (configuration not stated)
inactive: growth inhibition [1] -12.6% | growth inhibition [2] -6.79% | viability increase [3] -0.91% | viability [4] 91.2% | viability [5] 88.6% | inhibition [6] 0.685% | RAM network inhibition [7] 2.75%

NC(=O)C1(N2CCCCC2)CCN(C(=O)CCCn2c(=O)[nH]c3ccsc3c2=O)CC1
inactive: growth inhibition [1] -6.16% | growth inhibition [2] 2.1% | viability increase [3] -1.61% | viability [4] 93.5% | viability [5] 91.6% | inhibition [6] 1.89% | RAM network inhibition [7] 0.48%

CCOc1ccc(Cc2nnc(SCC(=O)c3ccc(OC)cc3)o2)cc1
inactive: growth inhibition [1] 1.71% | growth inhibition [2] 25.5% | viability increase [3] 0.28% | viability [4] 54.3% | viability [5] 70.3% | inhibition [6] 1.66% | RAM network inhibition [7] 11.3%

CC1CCCN(C(=O)C(Cc2ccccc2)n2cccc2)C1 (configuration not stated)
inactive: growth inhibition [1] -11.8% | growth inhibition [2] -13% | viability increase [3] -3.01% | viability [4] 87.3% | viability [5] 88.4% | inhibition [6] 2% | RAM network inhibition [7] 0.97%

COc1cccc(CNC(=O)c2cc3ccccn3n2)c1
inactive: growth inhibition [1] -1.27% | growth inhibition [2] -6.35% | viability increase [3] -2.27% | viability [4] 106% | viability [5] 96.8% | inhibition [6] 1.33% | RAM network inhibition [7] -0.11%

Cc1ccc(-c2nc(C#N)c(N3CCCCC3)o2)cc1
inactive: growth inhibition [1] -4.44% | growth inhibition [2] -6.95% | viability increase [3] -1.61% | viability [4] 98% | viability [5] 78.1% | inhibition [6] 1.51% | RAM network inhibition [7] 3.37%

CCn1c(C(=O)NC(C)c2ccc3c(c2)OCCO3)cc2sccc21 (configuration not stated)
inactive: growth inhibition [1] -7.09% | growth inhibition [2] -9.22% | viability increase [3] -0.14% | viability [4] 96.1% | viability [5] 82% | inhibition [6] 1.62% | RAM network inhibition [7] 3.22%

CCn1c(SCC(=O)N2CCOCC2)nc(O)cc1=O
inactive: growth inhibition [1] -6.62% | growth inhibition [2] -12.7% | viability increase [3] -0.84% | viability [4] 105% | viability [5] 103% | inhibition [6] 2.59% | RAM network inhibition [7] 1.54%

O=C(Cc1c(C(=O)O)[nH]c2ccccc12)NC1CCN(Cc2ccccc2)CC1
inactive: growth inhibition [1] -9.14% | growth inhibition [2] -14.9% | viability increase [3] 0.24% | viability [4] 102% | viability [5] 99.8% | inhibition [6] 1.6% | RAM network inhibition [7] -1.14%

CCOC(=O)/C(C#N)=C1/C=Nc2ccccc2N1
inactive: growth inhibition [1] -4.26% | growth inhibition [2] -1.09% | viability increase [3] -1.54% | viability [4] 103% | viability [5] 89.8% | inhibition [6] -0.42% | RAM network inhibition [7] 0.25%

COC(=O)COC(=O)c1ccc(O)cc1
inactive: growth inhibition [1] 7.13% | growth inhibition [2] 4.2% | viability increase [3] -0.65% | viability [4] 99.5% | viability [5] 102% | inhibition [6] 2.5% | RAM network inhibition [7] 2.15%

COc1cccc(NC(=O)Cn2cnc3sc(C)c(S(=O)(=O)N4CCN(C)CC4)c3c2=O)c1
inactive: growth inhibition [1] -17.7% | growth inhibition [2] -24.1% | viability increase [3] -1.93% | viability [4] 89% | viability [5] 83.2% | inhibition [6] 1.76% | RAM network inhibition [7] 1.09%

CN(C)S(=O)(=O)c1ccc(C(=O)Nc2ccc(F)cc2F)cc1
inactive: growth inhibition [1] -14.5% | growth inhibition [2] 0.42% | viability increase [3] 1.08% | viability [4] 95.5% | viability [5] 94.4% | inhibition [6] 0.29% | RAM network inhibition [7] 2.9%

O=C(c1ccc(CS(=O)(=O)c2c(Cl)cccc2Cl)o1)N1CCN(c2ccccn2)CC1
inactive: growth inhibition [1] -4.86% | growth inhibition [2] -8.68% | viability increase [3] -3.07% | viability [4] 97.8% | viability [5] 93.1% | inhibition [6] -0.07% | RAM network inhibition [7] 3.34%

Cc1cccc(Cn2c(SCCN3CCOCC3)nc3c2c(=O)n(C)c(=O)n3C)c1
inactive: growth inhibition [1] 1.68% | growth inhibition [2] 1.63% | viability increase [3] -2.36% | viability [4] 103% | viability [5] 91% | inhibition [6] 0.9% | RAM network inhibition [7] 5.93%

Cc1cc(=O)oc2cc(OCC(O)CN3CCN(c4ccc(F)cc4)CC3)ccc12 (configuration not stated)
inactive: growth inhibition [1] -10.4% | growth inhibition [2] -2.92% | viability increase [3] -0.12% | viability [4] 74.5% | viability [5] 80.8% | inhibition [6] 0.85% | RAM network inhibition [7] -0.18%

COc1ccccc1NC(=O)C1=C(C)Nc2nnnn2C1c1cccc(C)c1 (configuration not stated)
inactive: growth inhibition [1] -13.2% | growth inhibition [2] -18.7% | viability increase [3] -5.73% | viability [4] 82.3% | viability [5] 80.8% | inhibition [6] 3.79% | RAM network inhibition [7] 2.19%

Cc1ccc(S(=O)(=O)NCC(=O)N2CCCCC2)cc1
inactive: growth inhibition [1] -11.1% | growth inhibition [2] -11.9% | viability increase [3] -1.13% | viability [4] 97.8% | viability [5] 102% | inhibition [6] 0.465% | RAM network inhibition [7] 1.88%

COc1cc2c(cc1OC)CN(Cc1cccs1)CC2
inactive: growth inhibition [1] -20.3% | growth inhibition [2] -28.9% | viability increase [3] -1.14% | viability [4] 86.4% | viability [5] 90% | inhibition [6] 2.71% | RAM network inhibition [7] 2.76%

COc1cccc2cc(C(=O)N3CCC(C)CC3)c(=O)oc12
inactive: growth inhibition [1] -2.37% | growth inhibition [2] -3.85% | viability increase [3] -0.12% | viability [4] 96.8% | viability [5] 90.5% | inhibition [6] 1.17% | RAM network inhibition [7] 4.51%

O=C(O)CC(NC(=O)OCc1ccccc1)c1ccccc1 (configuration not stated)
inactive: growth inhibition [1] 2.56% | growth inhibition [2] -5.79% | viability increase [3] -1.78% | viability [4] 91.7% | viability [5] 96.5% | inhibition [6] 1.17% | RAM network inhibition [7] -0.33%

CCOC(=O)N1CCC(N2C(=O)c3ccccc3C2Nc2cc(OC)c(OC)c(OC)c2)CC1 (configuration not stated)
inactive: growth inhibition [1] 6.9% | growth inhibition [2] 8.61% | viability increase [3] -4.12% | viability [4] 92.2% | viability [5] 79.2% | inhibition [6] 0.24% | RAM network inhibition [7] 0.78%

O=C(NCc1cccnc1)NC1(C(F)(F)F)Oc2ccc(Cl)cc2O1 (configuration not stated)
inactive: growth inhibition [1] -2.96% | growth inhibition [2] -8.97% | viability increase [3] -6.19% | viability [4] 52.6% | viability [5] 58.7% | inhibition [6] 0.4% | RAM network inhibition [7] 0.63%

O=C(Nc1ccc(-c2nc3cccnc3s2)cc1)c1ccco1
inactive: growth inhibition [1] -4.68% | growth inhibition [2] 9.91% | viability increase [3] -3.43% | viability [4] 90% | viability [5] 80.4% | inhibition [6] 1.75% | RAM network inhibition [7] -1.95%

CCCCNC(=O)c1cc2c(-c3ccc(Cl)cc3)nn(C)c2s1
inactive: growth inhibition [1] 3.71% | growth inhibition [2] 6.75% | viability increase [3] -5.53% | viability [4] 89.9% | viability [5] 88.7% | inhibition [6] 3.1% | RAM network inhibition [7] 4.05%

CCCCOC(=O)Cc1c(O)c2ccccc2[nH]c1=O
inactive: growth inhibition [1] 10.9% | growth inhibition [2] 12.5% | viability increase [3] -1.82% | viability [4] 102% | viability [5] 93.2% | inhibition [6] 1.82% | RAM network inhibition [7] -0.98%

CC(=O)c1ccc(NC(=O)CSC(C)C)cc1
inactive: growth inhibition [1] -0.135% | growth inhibition [2] -18.6% | viability increase [3] -0.64% | viability [4] 102% | viability [5] 97.9% | inhibition [6] 1.36% | RAM network inhibition [7] 0.37%

C=CCOc1ccc(C2c3c(oc4ccccc4c3=O)C(=O)N2c2ccccn2)cc1OCC (configuration not stated)
inactive: growth inhibition [1] -13.9% | growth inhibition [2] -10.5% | viability increase [3] -5.39% | viability [4] 77.9% | viability [5] 74.6% | inhibition [6] 2.57% | RAM network inhibition [7] 6.03%

Nc1nc(SCC(=O)N2CCCc3ccccc32)n(-c2ccccc2)n1
inactive: growth inhibition [1] -4.37% | growth inhibition [2] 0.05% | viability increase [3] -4.68% | viability [4] 108% | viability [5] 99.3% | inhibition [6] 2.67% | RAM network inhibition [7] 6.67%

O=C(CN1CCOc2ccccc21)NCc1ccccc1
inactive: growth inhibition [1] -29.7% | growth inhibition [2] 4.34% | viability increase [3] -6.69% | viability [4] 98.2% | viability [5] 86% | inhibition [6] 0.395% | RAM network inhibition [7] 2.11%

O=C(Nn1c(=S)[nH]c2ccccc2c1=O)c1ccncc1
inactive: growth inhibition [1] 6.51% | growth inhibition [2] -5.44% | viability increase [3] -2.87% | viability [4] 91.9% | viability [5] 90.5% | inhibition [6] 1.75% | RAM network inhibition [7] 4.74%
